Assay results: ChEMBL document CHEMBL4265992, “Noncovalent Inhibitors of Mosquito Acetylcholinesterase 1 with Resistance-Breaking Potency” (J Med Chem, 2018)
Activity calls are given as the source filed them. The rule behind the calls is not given here.

Columns and labels:
[1] = system: Aedes aegypti; assay: Insecticidal activity against five day old female adult Aedes aegypti Mombasa assessed as mortality rate at 21 ng administered via micro-injection measured after 24 hrs relative to control; type: functional
How it was run: (§1)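 Test compounds were made up at 100 mM in acetone, then diluted in mosquito saline (5% acetone final; 4.3% for propoxur). 23 nl was injected into the thoracic cavity of anesthetized females. Negative control was saline with matching acetone. Mosquitoes were then given glucose. Mortality was read at 24 and 48 h, Abbott-corrected when control mortality exceeded 5%. Runs with control mortality ≥20% were discarded.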

[2] = system: Aedes aegypti; assay: Insecticidal activity against topically dosed female adult Aedes aegypti assessed as mortality measured after 24 hrs; type: functional
How it was run: (§2)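 Mosquitoes were reared at 27–28 °C, ~80% humidity, on a 12/12 h light cycle. Insects were chilled on a −20 °C plate. 0.1 µl of compound in acetone was applied to the upper pronotum. Negative control was acetone alone. Afterwards mosquitoes were given glucose and kept in the insectary. Mortality was scored at 24 h, Abbott-corrected when control mortality exceeded 5%. Runs with control mortality ≥20% were discarded.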

[3] = biological target: Acetylcholinesterase (Aedes aegypti, UniProt Q6A2E2); assay: Inhibition of recombinant Aedes aegypti AChE1 expressed in sf9 insect cells using acetylthiocholine iodide as substrate measured over 60 secs by Ellman assay
How it was run: (§3)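 Enzyme source: secreted, non-purified recombinant protein in growth medium. Ellman assay at 30 °C in 0.1 M phosphate buffer pH 7.4 containing 0.2 mM DTNB and 1 mM acetylthiocholine iodide. Absorbance at 412 nm was followed over 60 s after substrate addition, immediately after inhibitor. Activity was expressed relative to the mean slope of eight uninhibited controls per plate.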

[4] = biological target: Acetylcholinesterase (Anopheles gambiae, UniProt Q869C3); assay: Inhibition of recombinant Anopheles gambiae AChE1 expressed in sf9 insect cells using acetylthiocholine iodide as substrate measured over 60 secs by Ellman assay; how it was run: as §3
[5] = biological target: Acetylcholinesterase (Anopheles gambiae, UniProt Q869C3, G122S); assay: Inhibition of recombinant Anopheles gambiae AChE1 G122S mutant expressed in sf9 insect cells using acetylthiocholine iodide as substrate measured over 60 secs by Ellman assay; how it was run: as §3
[6] = biological target: T1, Acetylcholinesterase (Homo sapiens, UniProt P22303); assay: Inhibition of recombinant human AChE using acetylthiocholine iodide as substrate measured over 60 secs by Ellman assay; how it was run: as §3
[7] = system: Aedes aegypti; assay: Insecticidal activity against five day old female adult Aedes aegypti Mombasa assessed as mortality at 4.26 ug administered topically measured after 24 hrs relative to control; type: functional; how it was run: as §2
[8] = system: Aedes aegypti; assay: Insecticidal activity against five day old female adult Aedes aegypti Mombasa assessed as mortality rate at 60.4 ng administered via micro-injection measured after 24 hrs relative to control; type: functional; how it was run: as §1
[9] = system: Aedes aegypti; assay: Insecticidal activity against five day old female adult Aedes aegypti Mombasa assessed as mortality rate at 60.4 ng administered via micro-injection measured after 48 hrs relative to control; type: functional; how it was run: as §1
[10] = Selectivity ratio of IC50 for recombinant human AChE to IC50 for recombinant Aedes aegypti AChE1
How it was run: (§4)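 Ratio = IC50 for hAChE divided by the higher of the IC50 values for AaAChE1 and AgAChE1. All IC50 values came from the Ellman assay with secreted recombinant enzymes.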

[11] = Selectivity ratio of IC50 for recombinant human AChE to IC50 for recombinant Anopheles gambiae AChE1; how it was run: as §4
[12] = biological target: Acetylcholinesterase (Aedes aegypti) (UniProt Q6A2E2); assay: Inhibition of recombinant Aedes aegypti AChE1 expressed in sf9 insect cells at 1 mM using acetylthiocholine iodide as substrate measured over 60 secs by Ellman assay
[13] = biological target: Acetylcholinesterase (Anopheles gambiae) (UniProt Q869C3); assay: Inhibition of recombinant Anopheles gambiae AChE1 expressed in sf9 insect cells at 1 mM using acetylthiocholine iodide as substrate measured over 60 secs by Ellman assay
[14] = system: Acetylcholinesterase (Anopheles gambiae), Q869C3 [G122S]; assay: Inhibition of recombinant Anopheles gambiae AChE1 G122S mutant expressed in sf9 insect cells at 1 mM using acetylthiocholine iodide as substrate measured over 60 secs by Ellman assay
[15] = biological target: T1, Acetylcholinesterase; assay: Inhibition of recombinant human AChE at 1 mM using acetylthiocholine iodide as substrate measured over 60 secs by Ellman assay; conditions: 1 min, 1000 µM
[16] = system: Aedes aegypti; assay: Insecticidal activity against five day old female adult Aedes aegypti Mombasa assessed as mortality rate at 53.6 ng administered via micro-injection measured after 24 hrs relative to control; type: functional; how it was run: as §1
[17] = system: Aedes aegypti; assay: Insecticidal activity against five day old female adult Aedes aegypti Mombasa assessed as mortality rate at 53.6 ng administered via micro-injection measured after 48 hrs relative to control; type: functional; how it was run: as §1
[18] = system: Anopheles gambiae; assay: Insecticidal activity against five day old female adult Anopheles gambiae Kisumu assessed as mortality at 4.26 ug administered topically measured after 24 hrs relative to control; type: functional; how it was run: as §2
[19] = system: Aedes aegypti; assay: Insecticidal activity against topically dosed five day old female adult Aedes aegypti Mombasa assessed as mortality measured after 24 hrs; type: functional; how it was run: as §2
[20] = system: Aedes aegypti; assay: Insecticidal activity against five day old female adult Aedes aegypti Mombasa assessed as mortality rate at 57.3 ng administered via micro-injection measured after 24 hrs relative to control; type: functional; how it was run: as §1
[21] = system: Aedes aegypti; assay: Insecticidal activity against five day old female adult Aedes aegypti Mombasa assessed as mortality rate at 57.3 ng administered via micro-injection measured after 48 hrs relative to control; type: functional; how it was run: as §1
[22] = system: Aedes aegypti; assay: Insecticidal activity against five day old female adult Aedes aegypti Mombasa assessed as mortality rate at 52.7 ng administered via micro-injection measured after 24 hrs relative to control; type: functional; how it was run: as §1
[23] = system: Aedes aegypti; assay: Insecticidal activity against five day old female adult Aedes aegypti Mombasa assessed as mortality rate at 52.7 ng administered via micro-injection measured after 48 hrs relative to control; type: functional; how it was run: as §1

SMILES | IC50 [3] [µM] | IC50 [4] [µM] | IC50 [5] [µM] | IC50 [6] [µM] | Ratio IC50 [10] | Ratio IC50 [11] | further results
CNC(=O)Oc1ccccc1OC(C)C [PROPOXUR] |  |  |  |  |  |  | mortality [1]: 85%; LD50 [2]: 0.0054 µg
CCN1CCN(C2CCN(C(=O)COc3ccc(-c4ccc([N+](=O)[O-])cc4)cc3)CC2)CC1 | 0.11 | 0.08 | 0.13 | 2.1 | 19 | 19 | mortality [7]: 31%; mortality [8]: 64%; mortality [9]: 69%
CCN1CCN(CCCNC(=O)COc2ccc(-c3ccccc3)cc2)CC1 | 3.3 | 3.5 | 16 | 113 | 32 | 32 | 
CCN1CCN(C2CCN(C(=O)COc3ccc(-c4ccc(OC)cc4)cc3)CC2)CC1 | 0.23 | 0.4 | 0.96 | 18 | 45 | 45 | 
O=C(COc1ccc(-c2ccccc2)cc1)N1CCCCC1 |  |  |  |  |  |  | inhibition [12]: inactive; inhibition [13]: inactive; inhibition [14]: inactive; inhibition (INH) [15]: Not Active
CCN1CCN(C(=O)COc2ccc(-c3ccccc3)cc2)CC1 | > 200 | > 200 | > 200 | > 200 |  |  | 
COc1ccc(-c2ccc(OCC(=O)NCCCN3CCN(C)CC3)cc2)cc1 | 16 | 25 | 33 | 190 | 7.6 | 7.6 | 
CN1CCN(CCCNC(=O)COc2ccc(I)cc2)CC1 | 112 | 114 | 128 | 138 | 1.2 | 1.2 | 
O=C(COc1ccc(-c2ccccc2)cc1)NCCCN1CCCCC1 | 9.9 | 10 | 23 | 57 | 5.7 | 5.7 | 
O=C(COc1ccc(-c2ccccc2)cc1)N1CCC(N2CCCCC2)CC1 | 4 | 3.8 | 4.2 | 4.6 | 1.2 | 1.2 | 
O=C(COc1ccc(-c2ccccc2)cc1)N1CCC(N2CCOCC2)CC1 | > 200 | > 200 | > 200 | 93 |  |  | 
CN1CCN(C2CCN(C(=O)COc3ccc(-c4ccccc4)cc3)CC2)CC1 | 0.25 | 0.24 | 0.54 | 10 | 40 | 40 | mortality [16]: 58%; mortality [17]: 66%
CCN1CCN(C2CCN(C(=O)COc3ccc(I)cc3)CC2)CC1 | 1.5 | 3.6 | 6.2 | 20 | 5.6 | 5.6 | 
CCN1CCN(C2CCN(C(=O)COc3ccc(-c4ccccc4)cc3)CC2)CC1 | 0.22 |  |  |  |  |  | 
CCN1CCN(CCCNC(=O)COc2ccc(I)cc2)CC1 | 72 | 43 | 95 | 87 | 1.2 | 1.2 | 
CNC(=O)Oc1cccc2c1OC(C)(C)O2 [BENDIOCARB] |  |  |  |  |  |  | LD50 [2]: 0.0018 µg
CN1CCN(CCCNC(=O)COc2ccc(-c3ccccc3)cc2)CC1 | 12 | 13 | 39 | 115 | 8.8 | 8.8 | 
O=C(COc1ccc(-c2ccccc2)cc1)N1CCOCC1 |  |  |  |  |  |  | inhibition [12]: inactive; inhibition [13]: inactive; inhibition [14]: inactive; inhibition (INH) [15]: Not Active
CCN1CCN(CCCNC(=O)COc2ccc(-c3ccc(OC)cc3)cc2)CC1 | 3.8 | 5.8 | 20 | 110 | 19 | 19 | 
CCN1CCN(C2CCN(C(=O)COc3ccc(-c4ccccc4F)cc3)CC2)CC1 | 0.22 | 0.24 | 0.71 | 19 | 79 | 79 | mortality [7]: 75%; mortality [18]: 88%; LD50 [19]: 2.13 µg; mortality [20]: 55%; mortality [21]: 56%
O=C(COc1ccc(I)cc1)NCCCN1CCCCC1 | 36 | 44 | 31 | 13 | 0.3 | 0.3 | 
CCN1CCN(C2CCN(C(=O)COc3ccc4c(c3)CCC4=O)CC2)CC1 | 0.2 | 0.29 | 0.38 | 4.9 | 16 | 16 | mortality [7]: 50%; mortality [22]: 58%; mortality [23]: 64%
COc1ccc(-c2ccc(OCC(=O)NCCCN3CCCCC3)cc2)cc1 | 3.9 | 4.5 | 5.2 | 14 | 3.1 | 3.1 | 
